Only some compounds are listed: those with a hit (about 1.6% of all), similar ones and a draw of the others.
TDP2 inh: blocks human TDP2 phosphodiesterase activity; 370,000 tested, 0.34% active; inhibition, % at 12.8 µM; AID 720702; recombinant TDP2, T5PNP hydrolysis, p-nitrophenol absorbance 415 nm;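 active means inhibition above the mean of all tested compounds plus 3 SD, set per campaign, cut at about 25% in these data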;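 further: 0% = DMSO with enzyme and 100% = buffer with substrate but no TDP2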
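System: recombinant human TDP2 / Amount: 120 nM TDP2 per well / Also added: 5 mM T5PNP chromogenic substrate / Doses: 12.8 µM single point, 1% DMSO / Incubation: 2 h at 37 °C / Detection: p-Nitrophenol epi absorbance / Evaluation: % inhibition relative to enzyme-containing and enzyme-free wells / Repeats: singlicate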
UHRF1 binding: human UHRF1 methylated DNA binding inhibitors. Q96T88. UHRF1 binding to methylated oligo, TR-FRET. inhibition, % at 4.4 µM. 370,000 tested, 0.75% active. AID 687016;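 further: UHRF1 SRA domain binding a hemimethylated CpG hairpin DNA probe; 0% = median of test compound wells and 100% = reference inhibitor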
Target sequence (Q96T88 whole entry, looked up, the tested form may be a part): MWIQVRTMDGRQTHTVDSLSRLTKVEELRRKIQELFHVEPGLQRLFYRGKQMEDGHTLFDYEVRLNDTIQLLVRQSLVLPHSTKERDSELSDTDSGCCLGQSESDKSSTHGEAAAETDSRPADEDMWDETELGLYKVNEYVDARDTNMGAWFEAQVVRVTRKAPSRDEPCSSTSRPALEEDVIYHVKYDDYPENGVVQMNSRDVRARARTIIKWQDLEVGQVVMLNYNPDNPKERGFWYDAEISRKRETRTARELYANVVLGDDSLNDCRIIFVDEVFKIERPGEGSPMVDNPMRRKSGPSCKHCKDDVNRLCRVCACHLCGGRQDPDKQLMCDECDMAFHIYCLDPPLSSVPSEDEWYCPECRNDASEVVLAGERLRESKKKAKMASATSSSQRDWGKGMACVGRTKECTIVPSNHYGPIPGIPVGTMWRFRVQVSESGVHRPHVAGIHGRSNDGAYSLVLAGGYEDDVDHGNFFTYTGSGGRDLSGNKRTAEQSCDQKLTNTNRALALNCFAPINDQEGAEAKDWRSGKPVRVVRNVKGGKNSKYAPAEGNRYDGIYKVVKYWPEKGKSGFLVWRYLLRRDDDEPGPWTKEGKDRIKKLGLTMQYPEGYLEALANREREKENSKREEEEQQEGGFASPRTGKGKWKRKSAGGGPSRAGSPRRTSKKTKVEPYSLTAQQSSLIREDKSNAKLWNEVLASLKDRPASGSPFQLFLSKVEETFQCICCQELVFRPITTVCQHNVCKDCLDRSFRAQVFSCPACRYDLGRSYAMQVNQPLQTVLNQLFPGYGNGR
MBD2 inh: MBD2-methylated oligo binding inhibition. inhibition, % at 4.4 µM. Q9UBB5. 370,000 tested, 0.31% active. TR-FRET, MBD2 binding to methylated oligonucleotide. AID 686964; in the data active means inhibition above about 13%
LEDGF integ inh: blocks HIV-1 LEDGF/p75-dependent DNA integration. TR-FRET IN-LEDGF/p75 DNA integration, Eu/Cy5. inhibition, % at 3.7 µM. 370,000 tested, 0.64% active. AID 743269;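 active means inhibition above the screen-wide mean plus 3 SD, cut at about 13% in these data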;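 further: signal is the Cy5 over europium emission ratio at 671 and 618 nm; 0% = plate median of compound wells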
UHRF1 DNA bind: inhibits human UHRF1 binding to methylated oligonucleotide, MBD2 counter-screen. inhibition, % at 4.4 µM. AID 720530. TR-FRET. shares compounds with MBD2 inh. 1,000 tested, 25% active;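 further: UHRF1 SRA domain binding a labeled hemimethylated CpG hairpin DNA; 0% = vehicle only and 100% = reference inhibitor with vehicle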
MBD2 DBD conf: MBD2-DBD methyl-DNA binding inhibition, TR-FRET confirmation. shares compounds with MBD2 inh. TR-FRET MBD2-DBD binding to methylated oligonucleotide. inhibition, % at 4.4 µM. 1,000 tested, 26% active; in the data active means inhibition above about 14%
TDP2 inh conf: human TDP2 inhibition, confirmation | inhibition, % at 12.8 µM | 1,100 tested, 22% active | recombinant human TDP2, absorbance read-out | AID 743263 | shares compounds with TDP2 inh; in the data active means inhibition above about 25%;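 further: 0% = vehicle with enzyme and 100% = no enzyme buffer only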
IN multimer act: counter-screen for LEDGF/p75 integration inhibitors: HIV-1 integrase multimerization activators; shares compounds with LEDGF integ inh; TR-FRET HIV-1 integrase multimerization, biochemical; activation, % at 7.7 µM; 2,000 tested, 17% active; AID 1053131; in the data active means activation above about 8.9%
TRFRET interf: optically interferes with TR-FRET readout in LEDGF counter-screen | shares compounds with LEDGF integ inh | TR-FRET optical interference counterscreen, HIV-1 IN multimerization | inhibition, % at 7.7 µM | 2,000 tested, under 10 active | AID 1053135;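 active means inhibition above the mean over all tested compounds plus 3 SD, which no compound reached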;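 further: 0% = integrase with antibodies and DMSO and 100% = antibodies without integrase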
LEDGF integ conf: confirmation of HIV-1 LEDGF/p75-dependent integration inhibitors | shares compounds with LEDGF integ inh | TR-FRET LEDGF/p75-dependent HIV-1 integration, biochemical | inhibition, % at 3.7 µM | 2,000 tested, 36% active; in the data active means inhibition above about 14%
The depositor's hits bear a star; . = no result shown. Unless noted, no stated cut-off is given here; in the data, active means inhibition above about 21%; inactive means the rest.

SMILES	TDP2 inh	UHRF1 binding	MBD2 inh	LEDGF integ inh	UHRF1 DNA bind	MBD2 DBD conf	IN multimer act	TRFRET interf	LEDGF integ conf	others
CN(C)c1ccc(/C=C2/C(=O)NC(=O)N(Cc3ccco3)C2=O)cc1	15	68*	15*	66*	25*	11	2	-12	14*
CC(C)N1C(=O)/C(=C/C=C/c2ccco2)C(=O)N(Cc2ccco2)C1=O	2	50*	19*	69*	19	11	-1	3	51*
Cc1ccc(/C=C2/C(=O)NC(=O)N(CCc3ccc(F)cc3)C2=O)o1	-2	-7	-2	-2	.	.	.	.	.
COC(=O)C1=C(c2c(C)noc2C)C[C@@H]2CC[C@H]1N2C(=O)N1CCC(O)CC1	9	0	28*	0	4	2	.	.	.
CC[n+]1c(-c2ccccc2)c2cc(N)ccc2c2ccc(N)cc21	34*	72*	70*	42*	77*	80*	7	-33	70*	TDP2 inh conf=22
CN1C(=O)N(C)C(=O)C2(Cc3cc([N+](=O)[O-])ccc3N(C)C2)C1=O	-9	-4	0	0	.	.	.	.	.
O=C1NC(=S)NC(=O)C1=Cc1cccn1-c1ccc(O)cc1	-3	32*	14*	33*	41*	24*	10*	-50	73*
COc1cc(C(c2c(C)[nH]n(-c3ccccc3)c2=O)c2c(C)[nH]n(-c3ccccc3)c2=O)cc(OC)c1OC	90*	18	14*	43*	3	2	3	-12	5	TDP2 inh conf=56*
O=C(c1ccc(F)c([N+](=O)[O-])c1)N1CC2CC(C1)c1cccc(=O)n1C2 (stereo not given)	-5	-1	-5	8	.	.	.	.	.
O=C(COc1ccccc1)NCCc1cnc[nH]1	10	0	1	-1	.	.	.	.	.
O=C1NC(=S)N(c2ccccc2)C(=O)/C1=C/c1ccco1	7	91*	58*	54*	100*	89*	14*	-49	73*
CCN(CC)c1ccc(/C=C2/C(=O)NC(=O)N(Cc3ccco3)C2=O)cc1	17	72*	18*	71*	29*	14*	6	-29	30*
COc1c2c(cc3c1OCO3)CCN(C)C2	0	1	4	-1	.	.	.	.	.
COC(=O)C1=C(c2c(C)noc2C)C[C@@H]2CC[C@H]1N2C(=O)N1CCC(C)CC1	-8	0	3	-1	.	.	.	.	.
CN(C)c1ccc(/C=C2\C(=O)NC(=O)N(CCc3ccc(F)cc3)C2=O)cc1	1	-2	0	-1	.	.	.	.	.
CCC(C)N1C(=O)NC(=O)C2(Cc3c(ccc4ccccc34)N(C)C2)C1=O (stereo not given)	5	-2	-3	-3	.	.	.	.	.
O=C1NC(=O)N(CCc2ccc(F)cc2)C(=O)/C1=C/c1ccco1	14	97*	74*	80*	23*	16*	8	-31	16*
O=C1C2CC(CN3CCCCC23)C2CCCCN12 (stereo not given)	-4	1	-2	-4	.	.	.	.	.
CCOCCCn1c(N)c(C(=O)Nc2sc3c(c2C(=O)OC)CCCC3)c2nc3ccccc3nc21	70*	14	14*	31*	6	2	2	-10	-2	TDP2 inh conf=1
COc1cc2c(cc1OC)-c1c3c(cc4c1[C@@H](C2)N(C)CC4)OCO3	56*	50*	46*	16*	30*	20*	5	-17	8	TDP2 inh conf=52*

Source: PubChem BioAssay
